Some results are limits rather than exact numbers.

For data set [1], the system named is Respiratory syncytial virus. Briefly: Antiviral activity against Respiratory syncytial virus infected in human HeLa cells assessed as reduction in virus-induced cytopathic effect incubated for 3 to 6 days by light microscopic analysis. The format is functional, organism-based. Summed up: (§1)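 CPE reduction assay: virus and serial compound dilutions added together to subconfluent HeLa (vesicular stomatitis, Coxsackie B4, respiratory syncytial) or Vero (Coxsackie B4, Sindbis, Punta Toro) cultures. Incubated 3–6 days at 37 °C. […] Mean ± SEM of three independent tests.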
For orientation: Cytopathic effects are the visible damage that an infection or toxin causes in cultured cells.

The test system of another data set is Feline coronavirus. As to the kind of experiment: Antiviral activity against Feline coronavirus infected in cat CRFK cells assessed as reduction in virus-induced cytopathic effect incubated for 3 to 6 days by light microscopic analysis. The format is functional, organism-based. As to conditions: Alphacoronavirus 1, CRFK.
Data set [2] deals with Coxsackievirus B4. As to the kind of experiment: Antiviral activity against Human coxsackievirus B4 infected in African green monkey Vero cells assessed as reduction in virus-induced cytopathic effect incubated for 3 to 6 days by light microscopic analysis. Particulars: Enterovirus B. It is filed as functional, organism-based. Summed up: as §1
Another data set has as its system Human alphaherpesvirus 2. As to the kind of experiment: Antiviral activity against Herpes simplex virus 2 infected in human HEL cells assessed as reduction in virus-induced cytopathic effect incubated for 3 to 6 days by light microscopic analysis. The format is functional, cell-based. As to conditions: Human alphaherpesvirus 2, HEL.
For a further data set, the system named is Sindbis virus. As to the kind of experiment: Antiviral activity against Sindbis virus infected in African green monkey Vero cells assessed as reduction in virus-induced cytopathic effect incubated for 3 to 6 days by light microscopic analysis. The format is functional, organism-based. The procedure, abridged:
as §1

The test system of data set [3] is Human immunodeficiency virus 2. As to the kind of experiment: Antiviral activity against Human immunodeficiency virus 2 infected in human MT4 cells assessed as reduction in virus-induced cytopathic effect incubated for 3 to 6 days by light microscopic analysis. It is filed as functional, organism-based. As to conditions: Human immunodeficiency virus 2, MT4.
The subject of another data set is Human alphaherpesvirus 1. As to the kind of experiment: Antiviral activity against Herpes simplex virus 1 infected in human HEL cells assessed as reduction in virus-induced cytopathic effect incubated for 3 to 6 days by light microscopic analysis. It is filed as functional, cell-based. Particulars: Human alphaherpesvirus 1, HEL.
For data set [4], the system named is Vesicular stomatitis virus. As to the kind of experiment: Antiviral activity against Vesicular stomatitis virus infected in human HeLa cells assessed as reduction in virus-induced cytopathic effect incubated for 3 to 6 days by light microscopic analysis. The format is functional, organism-based. The procedure, abridged: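 CPE reduction assay: virus and serial compound dilutions added together to subconfluent HeLa (vesicular stomatitis, Coxsackie B4, respiratory syncytial) or Vero (Coxsackie B4, Sindbis, Punta Toro) cultures. Incubated 3–6 days at 37 °C. Mean ± SEM of three independent tests.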

The subject of a further data set is Felid alphaherpesvirus 1. Briefly: Antiviral activity against Feline herpesvirus infected in cat CRFK cells assessed as reduction in virus-induced cytopathic effect incubated for 3 to 6 days by light microscopic analysis. The format is functional, organism-based. Particulars: Felid alphaherpesvirus 1, CRFK.
Another data set relates to Punta Toro virus. As to the kind of experiment: Antiviral activity against Punta Toro virus infected in African green monkey Vero cells assessed as reduction in virus-induced cytopathic effect incubated for 3 to 6 days by light microscopic analysis. The format is functional, organism-based. The procedure, abridged:
as §1

The next data set has as its system MT4. As to the kind of experiment: Cytotoxicity against human MT4 cells assessed as reduction in cell viability incubated for 3 to 6 days by MTS assay. Particulars: time 3-6 day. It is filed as cell-based. The procedure, abridged:
(§2)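 CRFK or MT4 cells were exposed to serial compound dilutions alongside the antiviral assays for 3–6 days at 37 °C.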

A further data set concerns Influenza B virus. As to the kind of experiment: Antiviral activity against influenza B virus infected in dog MDCK cells assessed as reduction in virus-induced cytopathic effect incubated for 3 to 6 days by light microscopic analysis. The format is functional, organism-based. Summed up:
(§3)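 MDCK cells, subconfluent, received influenza A or B virus together with serial compound dilutions. Incubated 3–6 days at 35 °C.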

The next data set concerns Vaccinia virus. Briefly: Antiviral activity against Vaccinia virus infected in human HEL cells assessed as reduction in virus-induced cytopathic effect incubated for 3 to 6 days by light microscopic analysis. The format is functional, organism-based. As to conditions: Orthopoxvirus vaccinia.
For the next data set, the system named is Influenza A virus. As to the kind of experiment: Antiviral activity against influenza A virus infected in dog MDCK cells assessed as reduction in virus-induced cytopathic effect incubated for 3 to 6 days by light microscopic analysis. The format is functional, organism-based. As to conditions: Influenza A virus, MDCK. Summed up: as §3
A further data set concerns Human respirovirus 3. As to the kind of experiment: Antiviral activity against Human parainfluenza virus 3 infected in African green monkey Vero cells assessed as reduction in virus-induced cytopathic effect incubated for 3 to 6 days by light microscopic analysis. It is filed as functional, organism-based. Particulars: Human respirovirus 3, Vero.
The subject of data set [5] is Human immunodeficiency virus 1. Briefly: Antiviral activity against Human immunodeficiency virus 1 infected in human MT4 cells assessed as reduction in virus-induced cytopathic effect incubated for 3 to 6 days by light microscopic analysis. The format is functional, organism-based. As to conditions: Human immunodeficiency virus 1, MT4.
The test system of data set [6] is Coxsackievirus B4. Briefly: Antiviral activity against Human coxsackievirus B4 infected in human HeLa cells assessed as reduction in virus-induced cytopathic effect incubated for 3 to 6 days by light microscopic analysis. Particulars: Enterovirus B. The format is functional, organism-based. The procedure, abridged:
as §1

Data set [7] in a line: Cytotoxicity against cat CRFK cells assessed as reduction in cell viability incubated for 3 to 6 days by MTS assay. It is filed as cell-based, Felis catus. Particulars: time 3-6 day. Summed up:
as §2
In general terms: Tetrazolium dyes change colour on reduction, which living cells bring about.

A short description of data set [8]: Cytotoxicity against human HEL cells assessed as changes in cell morphology incubated for 3 to 6 days by light microscopy. It is filed as cell-based. Particulars: time 3-6 day. Summed up:
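Human embryonic lung fibroblasts incubated with serial compound dilutions alongside the antiviral assays, 37 °C, 3–6 days. Morphology inspected by light microscopy; minimal cytotoxic concentration taken as lowest concentration giving minimal morphological change.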

Data set [9] deals with Mammalian orthoreovirus 1. As to the kind of experiment: Antiviral activity against Mammalian orthoreovirus 1 infected in African green monkey Vero cells assessed as reduction in virus-induced cytopathic effect incubated for 3 to 6 days by light microscopic analysis. The format is functional, organism-based. Particulars: Mammalian orthoreovirus 1, Vero.

`CCCCN1C(=O)CS/C1=N\NC(=O)c1[nH]c2ccc(F)cc2c1-c1ccccc1`: the EC50 (in data set [1]; in the data set on Feline coronavirus; in the data set with Coxsackievirus B4 [2]; in the data set on Human alphaherpesvirus 2; with Sindbis virus; in data set [3]) was more than 100 µg/mL throughout. The EC50 (with Human alphaherpesvirus 1; in [4]; in the data set on Felid alphaherpesvirus 1; with Punta Toro virus; in the data set with Influenza B virus; with Vaccinia virus) was more than 100 µg/mL each time. The EC50 (in the data set on Influenza A virus; in the data set on Human respirovirus 3; in data set [5]; in the data set with Coxsackievirus B4 [6]; in [9]) was more than 100 µg/mL each time. Besides, the values for the CC50 entry (with MT4; in data set [7] (crfk)) were “>= 98 ug ml-1” and more than 100 µg/mL, respectively. Also, the MCC in data set [8] is more than 10 µg/mL.

In the case of `CCCN1C(=O)CS/C1=N\NC(=O)c1[nH]c2ccc(F)cc2c1-c1ccccc1`, the EC50 (in [1]; in the data set on Feline coronavirus; in the data set with Coxsackievirus B4 [2]; with Human alphaherpesvirus 2; in the data set with Sindbis virus; in data set [3]) was more than 100 µg/mL each time. The EC50 (in the data set with Human alphaherpesvirus 1; in data set [4]; with Felid alphaherpesvirus 1; in the data set on Punta Toro virus; in the data set on Influenza B virus; in the data set on Vaccinia virus) was more than 100 µg/mL throughout. For the same compound, the EC50 (in the data set on Influenza A virus; in the data set with Human respirovirus 3; in data set [5]; with Coxsackievirus B4 [6]; in data set [9]) was more than 100 µg/mL throughout. For the same compound, the results for the CC50 (with MT4; in [7] (crfk)) were more than 125 µg/mL and more than 100 µg/mL, respectively. For the same compound, the MCC in data set [8] was more than 100 µg/mL.

Take `C=CCN1C(=O)CS/C1=N\NC(=O)c1[nH]c2ccc(F)cc2c1-c1ccccc1`: the EC50 (in data set [1]; in the data set with Feline coronavirus; in the data set on Coxsackievirus B4 [2]; in the data set on Human alphaherpesvirus 2; in the data set with Sindbis virus; in [3]) was more than 100 µg/mL in each case. Besides, the EC50 (in the data set with Human alphaherpesvirus 1; in [4]; with Felid alphaherpesvirus 1; in the data set on Punta Toro virus; in the data set with Influenza B virus; in the data set with Vaccinia virus) was more than 100 µg/mL throughout. Besides, the EC50 (in the data set on Influenza A virus; in the data set on Human respirovirus 3; in [5]; in the data set with Coxsackievirus B4 [6]; in [9]) was more than 100 µg/mL each time. The cytotoxic concentration (CC50) with MT4 was more than 125 µg/mL; in [7] (crfk), more than 100 µg/mL. In addition, the MCC in [8] was more than 100 µg/mL.

As for `O=c1[nH]c(=O)n([C@H]2C[C@H](O)[C@@H](CO)O2)cc1/C=C/Br` [BRIVUDINE], the EC50 in the data set on Vaccinia virus turned out to be 22 µM.

For the compound `Nc1nc2c(ncn2COC(CO)CO)c(=O)[nH]1` [GANCICLOVIR], the EC50 with Feline coronavirus is more than 100 µM; in the data set with Felid alphaherpesvirus 1, 7.4 µM; with Vaccinia virus it was more than 100 µM. Besides, the CC50 in data set [7] (CRFK cells, read-out: CC50) was more than 100 µM. Moreover, the MCC in data set [8] was more than 100 µM.

Consider `Cc1cn([C@H]2C[C@H](N=[N+]=[N-])[C@@H](CO)O2)c(=O)[nH]c1=O` [ZIDOVUDINE], for which the CC50 in the data set with MT4 is more than 25 µg/mL.

By EC50 is commonly meant the concentration needed to bring the measured effect to its halfway point. Usually CC50 stands for the concentration giving 50% cytotoxicity.

Values taken from ChEMBL document CHEMBL4715693, “Synthesis and antiviral properties of novel indole-based thiosemicarbazides and 4-thiazolidinones” (Bioorg Med Chem, 2016).
